Reference: ChEMBL document CHEMBL3351243, “Novel inhibitors of human histone deacetylases: design, synthesis and bioactivity of 3-alkenoylcoumarines” (Bioorg Med Chem Lett, 2014)
Active and inactive are the calls of the source. The calls are words filed in the database; no cut-off is given here.

Legend:
[1] = molecular target: T1, Histone deacetylase (Homo sapiens) (UniProt Q13547+O15379+Q9UBN7+Q92769+Q9UQL6+Q8WUI4+Q9BY41+Q96DB2+P56524+Q9UKV0+Q969S8); assay: Inhibition of HDAC in human K562 cells nuclear extracts at 100 uM; type: cell-free
In short: (§1)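 Total HDAC activity was measured in vitro on K-562 nuclear extracts with compound at 100 µM. Values are the mean percent change from two independent experiments.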

[2] = tested on: U-937; assay: Antiproliferative activity against human U937 cells at 10 to 100 uM after 24 to 72 hrs; type: functional, cell-based
In short: (§2)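 K-562 (chronic myeloid leukemia) and U-937 (histiocytic lymphoma) cells were exposed to the indicated compound concentrations. Proliferation and viability were scored separately at 24, 48 and 72 h. Data are mean ± SD of three independent cultures.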

[3] = molecular target: T2, Histone deacetylase 8 (Homo sapiens, UniProt Q9BY41); assay: Inhibition of HDAC8 (unknown origin)
T2 sequence (Q9BY41 whole entry): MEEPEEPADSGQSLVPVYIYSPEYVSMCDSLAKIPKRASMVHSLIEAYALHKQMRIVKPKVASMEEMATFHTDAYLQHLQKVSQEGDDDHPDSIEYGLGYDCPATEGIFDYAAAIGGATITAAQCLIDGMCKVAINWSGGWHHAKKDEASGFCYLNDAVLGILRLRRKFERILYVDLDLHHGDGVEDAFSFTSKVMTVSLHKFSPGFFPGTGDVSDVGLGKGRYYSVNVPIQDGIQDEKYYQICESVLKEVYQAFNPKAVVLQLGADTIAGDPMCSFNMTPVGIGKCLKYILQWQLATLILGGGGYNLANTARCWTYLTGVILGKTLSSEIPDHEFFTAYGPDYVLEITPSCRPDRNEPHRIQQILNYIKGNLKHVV
In short: (§3)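 Activity of individual HDAC isoenzymes (classes I, IIb and IV) was measured in vitro with compound. IC50 values come from two independent experiments.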

[4] = molecular target: T3, Histone deacetylase 11 (Homo sapiens, UniProt Q96DB2); assay: Inhibition of HDAC11 (unknown origin); in short: as §3
T3 sequence (Q96DB2 whole entry): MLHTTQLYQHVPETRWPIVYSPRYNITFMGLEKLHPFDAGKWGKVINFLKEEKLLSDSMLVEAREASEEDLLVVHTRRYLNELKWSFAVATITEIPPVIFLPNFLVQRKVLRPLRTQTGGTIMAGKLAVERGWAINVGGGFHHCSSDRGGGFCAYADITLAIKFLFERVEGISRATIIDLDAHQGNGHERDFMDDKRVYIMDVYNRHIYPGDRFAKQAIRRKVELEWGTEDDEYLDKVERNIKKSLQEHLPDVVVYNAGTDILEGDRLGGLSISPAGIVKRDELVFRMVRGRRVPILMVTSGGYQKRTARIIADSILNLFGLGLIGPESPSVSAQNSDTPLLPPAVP

[5] = tested on: K562; assay: Antiproliferative activity against human K562 cells at 10 to 100 uM after 24 to 72 hrs; type: functional, cell-based; in short: as §2
[6] = molecular target: T4, Protein deacetylase HDAC6 (Homo sapiens, UniProt Q9UBN7); assay: Inhibition of HDAC6 (unknown origin); in short: as §3
T4 sequence (Q9UBN7 whole entry): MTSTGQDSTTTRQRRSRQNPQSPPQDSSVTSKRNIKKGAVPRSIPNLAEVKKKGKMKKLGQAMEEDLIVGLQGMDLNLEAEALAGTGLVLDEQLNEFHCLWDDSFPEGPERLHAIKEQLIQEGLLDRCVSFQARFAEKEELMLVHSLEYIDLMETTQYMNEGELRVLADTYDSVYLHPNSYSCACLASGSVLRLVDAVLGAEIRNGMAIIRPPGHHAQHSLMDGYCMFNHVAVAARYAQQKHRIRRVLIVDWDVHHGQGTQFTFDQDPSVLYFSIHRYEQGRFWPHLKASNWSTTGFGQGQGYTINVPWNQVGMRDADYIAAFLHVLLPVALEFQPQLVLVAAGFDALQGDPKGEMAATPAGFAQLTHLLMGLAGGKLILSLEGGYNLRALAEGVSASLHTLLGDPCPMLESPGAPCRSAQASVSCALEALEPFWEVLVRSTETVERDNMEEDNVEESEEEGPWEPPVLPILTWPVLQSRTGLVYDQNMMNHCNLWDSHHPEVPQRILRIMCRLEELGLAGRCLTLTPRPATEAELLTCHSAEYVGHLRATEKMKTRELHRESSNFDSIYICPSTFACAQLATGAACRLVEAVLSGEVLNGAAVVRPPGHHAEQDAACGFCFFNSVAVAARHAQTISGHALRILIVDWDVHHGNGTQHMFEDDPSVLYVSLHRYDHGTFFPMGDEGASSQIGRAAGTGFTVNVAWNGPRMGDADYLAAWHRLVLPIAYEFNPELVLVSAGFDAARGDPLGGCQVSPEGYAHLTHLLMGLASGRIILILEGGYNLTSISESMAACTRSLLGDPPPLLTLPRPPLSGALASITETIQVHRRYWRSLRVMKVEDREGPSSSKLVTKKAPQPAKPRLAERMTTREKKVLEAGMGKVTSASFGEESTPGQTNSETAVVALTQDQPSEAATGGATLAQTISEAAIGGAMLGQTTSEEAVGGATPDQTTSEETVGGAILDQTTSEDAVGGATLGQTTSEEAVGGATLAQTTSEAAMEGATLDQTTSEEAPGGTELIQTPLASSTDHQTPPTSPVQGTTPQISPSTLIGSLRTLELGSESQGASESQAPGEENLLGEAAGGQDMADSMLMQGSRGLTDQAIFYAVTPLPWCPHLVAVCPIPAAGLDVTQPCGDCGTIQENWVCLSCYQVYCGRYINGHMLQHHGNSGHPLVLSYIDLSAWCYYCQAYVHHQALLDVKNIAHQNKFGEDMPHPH

[7] = tested on: PBMC; assay: Cytotoxicity against human PBMC assessed as reduction in cell viability at 10 to 100 uM after 24 to 48 hrs
[8] = molecular target: Histone deacetylase 2 (Homo sapiens, UniProt Q92769); assay: Inhibition of HDAC2 (unknown origin); in short: as §3
[9] = molecular target: Histone deacetylase 3 (Homo sapiens, UniProt O15379); assay: Inhibition of HDAC3 (unknown origin); in short: as §3
[10] = molecular target: Histone deacetylase 1 (Homo sapiens, UniProt Q13547); assay: Inhibition of HDAC1 (unknown origin); in short: as §3
[11] = molecular target: T5, Polyamine deacetylase HDAC10 (Homo sapiens, UniProt Q969S8); assay: Inhibition of HDAC10 (unknown origin); in short: as §3
T5 sequence (Q969S8 whole entry): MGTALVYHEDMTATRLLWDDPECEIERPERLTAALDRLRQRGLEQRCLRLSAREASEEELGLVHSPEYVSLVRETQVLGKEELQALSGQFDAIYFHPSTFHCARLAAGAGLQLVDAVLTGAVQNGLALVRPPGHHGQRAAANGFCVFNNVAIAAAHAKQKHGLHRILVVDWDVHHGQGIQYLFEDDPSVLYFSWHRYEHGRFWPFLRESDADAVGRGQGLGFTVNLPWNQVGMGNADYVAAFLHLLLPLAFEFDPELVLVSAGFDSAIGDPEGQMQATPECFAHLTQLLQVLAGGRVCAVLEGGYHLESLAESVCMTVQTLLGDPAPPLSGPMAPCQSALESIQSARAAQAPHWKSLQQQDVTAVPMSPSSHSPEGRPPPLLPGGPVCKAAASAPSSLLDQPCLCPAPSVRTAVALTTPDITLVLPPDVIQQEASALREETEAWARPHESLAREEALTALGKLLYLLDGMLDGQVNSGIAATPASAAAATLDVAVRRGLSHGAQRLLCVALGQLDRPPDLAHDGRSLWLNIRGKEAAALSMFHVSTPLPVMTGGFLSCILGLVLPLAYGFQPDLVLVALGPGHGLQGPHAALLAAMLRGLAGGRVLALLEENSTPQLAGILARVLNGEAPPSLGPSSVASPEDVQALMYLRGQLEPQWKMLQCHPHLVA

[12] = tested on: U-937; assay: Antiproliferative activity against human U937 cells at 10 to 100 uM after 24 to 48 hrs; type: functional, cell-based; in short: as §2
[13] = tested on: K562; assay: Cytotoxicity against human K562 cells assessed as reduction in cell viability at 10 to 100 uM after 24 to 72 hrs; type: functional, cell-based; in short: as §2
[14] = tested on: U-937; assay: Antiproliferative activity against human U937 cells at 10 to 100 uM after 72 hrs; type: functional, cell-based; in short: as §2
[15] = molecular target: T1, Histone deacetylase (Homo sapiens); assay: Increase in HDAC activity in human K562 cells nuclear extracts at 100 uM; type: cell-based; in short: as §1
[16] = tested on: U-937; assay: Cytotoxicity against human U937 cells assessed as reduction in cell viability at 10 to 100 uM after 24 to 72 hrs; type: functional, cell-based; in short: as §2

Chain of Histone deacetylase 3 (O15379 whole entry): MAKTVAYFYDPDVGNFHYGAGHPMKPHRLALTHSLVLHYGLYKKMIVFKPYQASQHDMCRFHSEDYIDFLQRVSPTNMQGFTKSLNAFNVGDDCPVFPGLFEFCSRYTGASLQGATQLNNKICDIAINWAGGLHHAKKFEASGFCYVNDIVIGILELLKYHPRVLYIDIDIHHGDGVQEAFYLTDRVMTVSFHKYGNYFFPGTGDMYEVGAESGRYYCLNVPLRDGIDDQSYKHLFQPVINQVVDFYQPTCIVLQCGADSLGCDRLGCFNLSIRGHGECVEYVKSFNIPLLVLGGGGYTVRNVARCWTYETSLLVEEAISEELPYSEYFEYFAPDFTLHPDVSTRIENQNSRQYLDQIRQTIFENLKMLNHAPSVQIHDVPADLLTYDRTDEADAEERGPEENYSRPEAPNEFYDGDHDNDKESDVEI
Chain of Histone deacetylase 1 (Q13547 whole entry): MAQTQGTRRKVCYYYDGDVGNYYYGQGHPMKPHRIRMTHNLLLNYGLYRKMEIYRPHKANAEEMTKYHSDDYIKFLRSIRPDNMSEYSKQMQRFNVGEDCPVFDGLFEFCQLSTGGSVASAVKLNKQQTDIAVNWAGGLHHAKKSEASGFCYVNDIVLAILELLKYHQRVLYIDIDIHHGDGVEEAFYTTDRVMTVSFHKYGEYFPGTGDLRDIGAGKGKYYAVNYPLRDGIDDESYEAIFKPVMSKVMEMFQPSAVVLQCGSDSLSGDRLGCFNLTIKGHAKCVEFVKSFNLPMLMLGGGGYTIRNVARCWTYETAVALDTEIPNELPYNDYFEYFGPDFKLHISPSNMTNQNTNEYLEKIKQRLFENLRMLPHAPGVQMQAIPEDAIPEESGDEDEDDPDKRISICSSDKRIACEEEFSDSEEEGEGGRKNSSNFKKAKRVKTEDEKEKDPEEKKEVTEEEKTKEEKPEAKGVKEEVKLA
Chain of Histone deacetylase 2 (Q92769 whole entry): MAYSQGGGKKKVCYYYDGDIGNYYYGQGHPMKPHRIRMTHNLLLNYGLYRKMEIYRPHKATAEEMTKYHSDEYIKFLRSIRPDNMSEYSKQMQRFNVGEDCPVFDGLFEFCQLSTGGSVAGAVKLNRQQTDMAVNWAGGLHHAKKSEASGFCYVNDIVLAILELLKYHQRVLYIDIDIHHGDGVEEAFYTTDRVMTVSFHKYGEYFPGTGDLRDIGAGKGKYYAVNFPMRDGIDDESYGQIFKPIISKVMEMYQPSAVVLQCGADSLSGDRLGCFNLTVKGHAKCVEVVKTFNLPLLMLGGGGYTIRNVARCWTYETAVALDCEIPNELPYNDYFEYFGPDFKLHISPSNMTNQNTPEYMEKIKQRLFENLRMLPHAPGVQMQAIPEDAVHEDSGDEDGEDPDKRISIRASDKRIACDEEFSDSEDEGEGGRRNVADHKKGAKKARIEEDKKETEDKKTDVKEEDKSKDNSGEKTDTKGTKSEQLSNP

SMILES | inhibition [1] [%] | inhibition [2] | inhibition [5] | Activity [7] | other results
COc1ccc(/C=C/C(=O)c2cc3ccc(OC)cc3oc2=O)cc1 | < 10 |  |  |  | 
COc1ccc2cc(C(=O)/C=C/C=C/c3ccc(OC)c(OC)c3)c(=O)oc2c1 | 50 | Active | Active | Non-toxic | IC50 [3]: 28 µM; IC50 [4]: 74 µM; IC50 [6]: 32 µM; IC50 [8]: 33 µM; IC50 [9]: 12 µM; IC50 [10]: 59 µM; IC50 [11]: 85 µM
COc1ccc2cc(C(C)=O)c(=O)oc2c1 | 20 |  | inactive | Non-toxic | inhibition [12]: inactive; Activity [13]: inactive; inhibition [14]: Active
COc1ccc2cc(C(=O)/C=C/c3ccc(OC)c(OC)c3)c(=O)oc2c1 | < 10 |  |  |  | 
COc1ccc(/C=C/C=O)cc1OC [3,4-DIMETHOXY CINNAMALDEHYDE] |  |  | inactive | Non-toxic | inhibition [12]: inactive; Activity [15]: 80%; Activity [13]: inactive; inhibition [14]: Active
COc1ccc(/C=C/C=C/C(=O)c2cc3ccc(OC)cc3oc2=O)cc1 | 30 | Active | Active | Non-toxic | 
O=C(/C=C/c1ccccc1)c1cc2ccccc2oc1=O | < 10 |  |  |  | 
COc1ccc2cc(C(=O)/C=C/C=C/c3ccc(O)c(OC)c3)c(=O)oc2c1 | < 10 |  |  |  | 
COc1ccc(/C=C/C(=O)c2cc(=O)oc3cc(OC)ccc23)cc1 | 20 | Active | Active | Non-toxic | inhibition [16]: Active
O=C(/C=C/C=C/c1ccccc1)c1cc2ccccc2oc1=O | < 10 |  |  |  | 
